Source: ChEMBL document CHEMBL3352487, “Synthesis, antibacterial activity, and biological evaluation of formyl hydroxyamino derivatives as novel potent peptide deformylase inhibitors against drug-resistant bacteria” (Eur J Med Chem, 2014)
Converted amounts (≈) assume the structure as drawn.

Tests used:
Type in all cases: functional
Staphylococcus aureus [1] = experiment: Antimicrobial activity against Staphylococcus aureus isolate CL 1033 after 24 hrs by broth microdilution method; details: isolate CL 1033, 24 h
How it was run: (§1)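 Broth microdilution following NCCLS M7-A4; ATCC strains and clinical isolates from a provincial hospital.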

Staphylococcus aureus [2] = experiment: Antimicrobial activity against Staphylococcus aureus isolate MILES HALL after 24 hrs by broth microdilution method
How it was run: (§2)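 Broth microdilution following NCCLS M7-A4, using ATCC strains and clinical isolates from a provincial hospital.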

Staphylococcus aureus [3] = experiment: Antimicrobial activity against Staphylococcus aureus isolate NEQAS 4158 after 24 hrs by broth microdilution method; details: isolate NEQAS 4158, 24 h; how it was run: as §1
Staphylococcus aureus [4] = experiment: Antimicrobial activity against Staphylococcus aureus isolate NEQAS 4026 after 24 hrs by broth microdilution method; details: isolate NEQAS 4026, 24 h; how it was run: as §1
Staphylococcus aureus [5] = experiment: Antimicrobial activity against Staphylococcus aureus isolate Smith ATCC 13709 after 24 hrs by broth microdilution method; details: isolate Smith ATCC 13709, 24 h; how it was run: as §2
Staphylococcus aureus [6] = experiment: Antimicrobial activity against Staphylococcus aureus OXFORD after 24 hrs by broth microdilution method; how it was run: as §2
Streptococcus pneumoniae [7] = experiment: Antimicrobial activity against Streptococcus pneumoniae N1387 after 24 hrs by broth microdilution method; details: N1387, 24 h; how it was run: as §1
Staphylococcus aureus [8] = experiment: Antimicrobial activity against Staphylococcus aureus isolate CL 939 after 24 hrs by broth microdilution method; details: isolate CL 939, 24 h; how it was run: as §2
Staphylococcus aureus [9] = experiment: Antimicrobial activity against Staphylococcus aureus isolate CARTER 37 after 24 hrs by broth microdilution method; details: isolate CARTER 37, 24 h; how it was run: as §2
Staphylococcus aureus [10] = experiment: Antimicrobial activity against Staphylococcus aureus isolate 306 after 24 hrs by broth microdilution method; details: isolate 306, 24 h; how it was run: as §1
Staphylococcus aureus [11] = experiment: Antimicrobial activity against Staphylococcus aureus isolate RUSSELL after 24 hrs by broth microdilution method; how it was run: as §2
Haemophilus influenzae [12] = experiment: Antimicrobial activity against Haemophilus influenzae Q1 after 24 hrs by broth microdilution method; details: Q1, 24 h; how it was run: as §1
Staphylococcus aureus [13] = experiment: Antimicrobial activity against Staphylococcus aureus isolate Ealing 23 after 24 hrs by broth microdilution method; details: isolate Ealing 23, 24 h; how it was run: as §2
Staphylococcus aureus [14] = experiment: Antimicrobial activity against Staphylococcus aureus isolate RN1024 after 24 hrs by broth microdilution method; details: isolate RN1024, 24 h; how it was run: as §2
Staphylococcus aureus [15] = experiment: Antimicrobial activity against Staphylococcus aureus isolate CL 938 after 24 hrs by broth microdilution method; details: isolate CL 938, 24 h; how it was run: as §1
Staphylococcus aureus [16] = experiment: Antimicrobial activity against Staphylococcus aureus isolate RN4220 pmz1 after 24 hrs by broth microdilution method; details: isolate RN4220 pmz1, 24 h; how it was run: as §2
Moraxella catarrhalis = experiment: Antimicrobial activity against Moraxella catarrhalis 1502 after 24 hrs by broth microdilution method; details: Moraxella catarrhalis, 1502, 24 h; how it was run: as §1
Staphylococcus aureus [17] = experiment: Antimicrobial activity against Staphylococcus aureus isolate 934335 after 24 hrs by broth microdilution method; details: isolate 934335, 24 h; how it was run: as §1
Staphylococcus aureus [18] = experiment: Antimicrobial activity against Staphylococcus aureus isolate OGA833 after 24 hrs by broth microdilution method; details: isolate OGA833, 24 h; how it was run: as §1
Haemophilus influenzae [19] = experiment: Antimicrobial activity against Haemophilus influenzae H128 after 24 hrs by broth microdilution method; details: H128, 24 h; how it was run: as §1
Staphylococcus aureus [20] = experiment: Antimicrobial activity against Staphylococcus aureus WCUH29 after 24 hrs by broth microdilution method; details: WCUH29, 24 h; how it was run: as §1
Staphylococcus aureus [21] = experiment: Antimicrobial activity against Staphylococcus aureus ATCC 29213 after 24 hrs by broth microdilution method; details: ATCC 29213, 24 h; how it was run: as §1
Staphylococcus aureus [22] = experiment: Antimicrobial activity against Staphylococcus aureus isolate PAV 5 after 24 hrs by broth microdilution method; details: isolate PAV 5, 24 h; how it was run: as §1
Staphylococcus aureus [23] = experiment: Antimicrobial activity against Staphylococcus aureus isolate Ealing 32 after 24 hrs by broth microdilution method; details: isolate Ealing 32, 24 h; how it was run: as §1
Streptococcus pneumoniae [24] = experiment: Antimicrobial activity against Streptococcus pneumoniae 1629 after 24 hrs by broth microdilution method; details: Streptococcus pneumoniae, 1629, 24 h; how it was run: as §1
Staphylococcus aureus [25] = experiment: Antimicrobial activity against Staphylococcus aureus isolate 934334 after 24 hrs by broth microdilution method; details: isolate 934334, 24 h; how it was run: as §1
Staphylococcus aureus [26] = experiment: Antimicrobial activity against Staphylococcus aureus isolate 929035 after 24 hrs by broth microdilution method; details: isolate 929035, 24 h; how it was run: as §1
Enterococcus faecium = experiment: Antimicrobial activity against Enterococcus faecium X7501 after 24 hrs by broth microdilution method; details: X7501, 24 h; how it was run: as §1
Streptococcus pyogenes [27] = experiment: Antimicrobial activity against Streptococcus pyogenes 1308007P after 24 hrs by broth microdilution method; how it was run: as §1
Enterococcus faecalis = experiment: Antimicrobial activity against Enterococcus faecalis Isolate 1 after 24 hrs by broth microdilution method; details: Isolate 1, 24 h; how it was run: as §1
Streptococcus pneumoniae [28] = experiment: Antimicrobial activity against Streptococcus pneumoniae ERY2 after 24 hrs by broth microdilution method; details: ERY2, 24 h; how it was run: as §1
Staphylococcus aureus [29] = experiment: Antimicrobial activity against Staphylococcus aureus isolate 934387 after 24 hrs by broth microdilution method; details: isolate 934387, 24 h; how it was run: as §2
Staphylococcus aureus [30] = experiment: Antimicrobial activity against Staphylococcus aureus isolate MN 1255 after 24 hrs by broth microdilution method; details: isolate MN 1255, 24 h; how it was run: as §1
Escherichia coli = experiment: Antimicrobial activity against Escherichia coli isolate 3 after 24 hrs by broth microdilution method; details: isolate 3, 24 h; how it was run: as §1
Staphylococcus aureus [31] = experiment: Antimicrobial activity against Staphylococcus aureus isolate A53 after 24 hrs by broth microdilution method; details: isolate A53, 24 h; how it was run: as §2
Staphylococcus aureus [32] = experiment: Antimicrobial activity against Staphylococcus aureus isolate SWEETING after 24 hrs by broth microdilution method; how it was run: as §2
Haemophilus influenzae [33] = experiment: Antimicrobial activity against AcrA-deficient Haemophilus influenzae H128 after 24 hrs by broth microdilution method; details: H128, 24 h; how it was run: as §1
Staphylococcus aureus [34] = experiment: Antimicrobial activity against Staphylococcus aureus isolate 934324 after 24 hrs by broth microdilution method; details: isolate 934324, 24 h; how it was run: as §1
Streptococcus pyogenes [35] = experiment: Antimicrobial activity against Streptococcus pyogenes 1307006P after 24 hrs by broth microdilution method; how it was run: as §1
Staphylococcus aureus [36] = experiment: Antimicrobial activity against Staphylococcus aureus isolate F89 after 24 hrs by broth microdilution method; details: isolate F89, 24 h; how it was run: as §1
Staphylococcus aureus [37] = experiment: Antimicrobial activity against Staphylococcus aureus isolate 68/8684 after 24 hrs by broth microdilution method; details: isolate 68/8684, 24 h; how it was run: as §1
Staphylococcus aureus [38] = experiment: Antimicrobial activity against Staphylococcus aureus isolate RN1030 after 24 hrs by broth microdilution method; details: isolate RN1030, 24 h; how it was run: as §2
Staphylococcus aureus [39] = experiment: Antimicrobial activity against Staphylococcus aureus isolate 929003 after 24 hrs by broth microdilution method; details: isolate 929003, 24 h; how it was run: as §1

**Q.** How did the MIC (Staphylococcus aureus [1]) turn out when `CC1(C)S[C@@H]2[C@H](NC(=O)[C@H](N)c3ccc(O)cc3)C(=O)N2[C@H]1C(=O)O` [AMOXICILLIN] was run?
**A.** > 16 µg/mL

**Q.** What about the MIC (Staphylococcus aureus [2]) of the same compound?
**A.** 0.25 µg/mL (≈ 0.684 µM)

**Q.** And the MIC (Staphylococcus aureus [3])?
**A.** > 16 µg/mL

**Q.** What about the MIC (Staphylococcus aureus [4]) of the same compound?
**A.** > 16 µg/mL

**Q.** What about the MIC (Staphylococcus aureus [5]) of the same compound?
**A.** 0.125 µg/mL (≈ 0.342 µM)

**Q.** And the MIC (Staphylococcus aureus [6])?
**A.** 0.125 µg/mL (≈ 0.342 µM)

**Q.** What about the MIC (Streptococcus pneumoniae [7]) of the same compound?
**A.** 2 µg/mL (≈ 5.47 µM)

**Q.** What about the MIC (Staphylococcus aureus [8]) of the same compound?
**A.** 2 µg/mL (≈ 5.47 µM)

**Q.** What about the MIC (Staphylococcus aureus [9]) of the same compound?
**A.** 0.25 µg/mL (≈ 0.684 µM)

**Q.** And the MIC (Staphylococcus aureus [10])?
**A.** > 16 µg/mL

**Q.** What about the MIC (Staphylococcus aureus [11]) of the same compound?
**A.** > 16 µg/mL

**Q.** What about the MIC (Haemophilus influenzae [12]) of the same compound?
**A.** 0.25 µg/mL (≈ 0.684 µM)

**Q.** What about the MIC (Staphylococcus aureus [13]) of the same compound?
**A.** 0.5 µg/mL (≈ 1.37 µM)

**Q.** What about the MIC (Staphylococcus aureus [14]) of the same compound?
**A.** > 16 µg/mL

**Q.** What about the MIC (Staphylococcus aureus [15]) of the same compound?
**A.** > 16 µg/mL

**Q.** And the MIC (Staphylococcus aureus [16])?
**A.** 0.125 µg/mL (≈ 0.342 µM)

**Q.** And the MIC (Moraxella catarrhalis)?
**A.** ≤ 0.06 µg/mL

**Q.** What about the MIC (Staphylococcus aureus [17]) of the same compound?
**A.** > 16 µg/mL

**Q.** What about the MIC (Staphylococcus aureus [18]) of the same compound?
**A.** > 16 µg/mL

**Q.** What about the MIC (Haemophilus influenzae [19]) of the same compound?
**A.** 32 µg/mL (≈ 87.6 µM)

**Q.** And the MIC (Staphylococcus aureus [20])?
**A.** 64 µg/mL (≈ 175 µM)

**Q.** And the MIC (Staphylococcus aureus [21])?
**A.** 1 µg/mL (≈ 2.74 µM)

**Q.** And the MIC (Staphylococcus aureus [22])?
**A.** > 16 µg/mL

**Q.** And the MIC (Staphylococcus aureus [23])?
**A.** 1 µg/mL (≈ 2.74 µM)

**Q.** What about the MIC (Streptococcus pneumoniae [24]) of the same compound?
**A.** ≤ 0.06 µg/mL

**Q.** What about the MIC (Staphylococcus aureus [25]) of the same compound?
**A.** > 16 µg/mL

**Q.** And the MIC (Staphylococcus aureus [26])?
**A.** > 16 µg/mL

**Q.** What about the MIC (Enterococcus faecium) of the same compound?
**A.** 16 µg/mL (≈ 43.8 µM)

**Q.** What about the MIC (Streptococcus pyogenes [27]) of the same compound?
**A.** ≤ 0.06 µg/mL

**Q.** And the MIC (Enterococcus faecalis)?
**A.** 0.5 µg/mL (≈ 1.37 µM)

**Q.** And the MIC (Streptococcus pneumoniae [28])?
**A.** ≤ 0.06 µg/mL

**Q.** And the MIC (Staphylococcus aureus [29])?
**A.** > 16 µg/mL

**Q.** And the MIC (Staphylococcus aureus [30])?
**A.** > 16 µg/mL

**Q.** What about the MIC (Escherichia coli) of the same compound?
**A.** 1 µg/mL (≈ 2.74 µM)

**Q.** And the MIC (Staphylococcus aureus [31])?
**A.** 0.125 µg/mL (≈ 0.342 µM)

**Q.** And the MIC (Staphylococcus aureus [32])?
**A.** 0.125 µg/mL (≈ 0.342 µM)

**Q.** And the MIC (Haemophilus influenzae [33])?
**A.** 64 µg/mL (≈ 175 µM)

**Q.** And the MIC (Staphylococcus aureus [34])?
**A.** > 16 µg/mL

**Q.** What about the MIC (Streptococcus pyogenes [35]) of the same compound?
**A.** ≤ 0.06 µg/mL

**Q.** And the MIC (Staphylococcus aureus [36])?
**A.** 2 µg/mL (≈ 5.47 µM)

**Q.** And the MIC (Staphylococcus aureus [37])?
**A.** > 16 µg/mL

**Q.** What about the MIC (Staphylococcus aureus [38]) of the same compound?
**A.** > 16 µg/mL

**Q.** What about the MIC (Staphylococcus aureus [39]) of the same compound?
**A.** > 16 µg/mL
